Measurements taken from ChEMBL document CHEMBL2169836 (J Med Chem, 2012).
The source made the active and inactive calls. The calls are words filed in the database; no cut-off is given here.

Key:
[1] = biological target: T1, Sodium/hydrogen exchanger 1 (Homo sapiens, UniProt P19634); test: Inhibition of NHE1 in human HT-29 cells assessed as intracellular pH change after 30 mins in presence of plasma protein; format: cell-based
[2] = biological target: T1, Sodium/hydrogen exchanger 1; test: Inhibition of NHE1 in human HT-29 cells assessed as intracellular pH change after 30 mins; format: cell-based
[3] = biological target: Voltage-gated inwardly rectifying potassium channel KCNH2 (Homo sapiens, UniProt Q12809); test: Inhibition of human ERG expressed in HEK 293 cells by PatchXpress assay; format: cell-based, HEK293
Sequence of Voltage-gated inwardly rectifying potassium channel KCNH2 (Q12809 whole entry): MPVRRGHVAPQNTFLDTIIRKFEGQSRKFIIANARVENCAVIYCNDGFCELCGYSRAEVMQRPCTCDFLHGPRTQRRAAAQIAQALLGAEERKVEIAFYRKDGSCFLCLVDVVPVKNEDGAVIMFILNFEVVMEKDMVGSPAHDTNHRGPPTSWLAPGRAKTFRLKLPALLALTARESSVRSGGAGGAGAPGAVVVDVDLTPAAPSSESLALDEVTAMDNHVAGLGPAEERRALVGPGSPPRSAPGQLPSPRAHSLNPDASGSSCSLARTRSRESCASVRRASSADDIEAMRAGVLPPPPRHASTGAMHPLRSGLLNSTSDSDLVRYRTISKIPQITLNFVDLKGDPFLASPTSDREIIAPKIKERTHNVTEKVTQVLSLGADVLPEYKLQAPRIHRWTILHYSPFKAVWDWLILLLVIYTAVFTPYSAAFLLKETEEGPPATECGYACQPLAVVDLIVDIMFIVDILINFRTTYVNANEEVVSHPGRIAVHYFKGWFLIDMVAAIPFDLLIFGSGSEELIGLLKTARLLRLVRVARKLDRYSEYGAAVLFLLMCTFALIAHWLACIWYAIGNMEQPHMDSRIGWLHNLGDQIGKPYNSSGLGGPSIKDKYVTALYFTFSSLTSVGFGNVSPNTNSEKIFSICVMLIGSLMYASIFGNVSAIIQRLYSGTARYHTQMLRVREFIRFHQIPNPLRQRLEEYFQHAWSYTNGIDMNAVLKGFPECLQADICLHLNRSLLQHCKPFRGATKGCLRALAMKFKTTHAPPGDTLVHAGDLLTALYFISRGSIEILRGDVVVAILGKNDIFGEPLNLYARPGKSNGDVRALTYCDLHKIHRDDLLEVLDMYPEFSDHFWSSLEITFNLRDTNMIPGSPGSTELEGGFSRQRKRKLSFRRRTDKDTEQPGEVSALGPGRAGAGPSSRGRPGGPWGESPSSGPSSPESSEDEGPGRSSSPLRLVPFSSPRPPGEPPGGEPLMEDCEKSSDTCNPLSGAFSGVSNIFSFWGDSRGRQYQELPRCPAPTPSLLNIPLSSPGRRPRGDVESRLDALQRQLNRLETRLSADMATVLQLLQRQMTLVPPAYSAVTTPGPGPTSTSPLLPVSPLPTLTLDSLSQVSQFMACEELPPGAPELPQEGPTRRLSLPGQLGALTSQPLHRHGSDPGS

[4] = Permeability of the compound by PAMPA; format: ADME; details: read-out: permeability
Procedure, shortened: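 Donor buffers were set to pH 5.0, 6.2 and 7.4 with NaOH, and ASB7.4 buffer was used as acceptor. Filters (0.45 pore, 125 μm thick) were lipid-coated. A 10 mM DMSO stock was diluted to 41.7 μM in donor buffer. The sandwich was incubated 4 h without stirring. Reference, donor and acceptor concentrations were read in duplicate by UV plate reader, and ratings were assigned from permeation velocity.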

[5] = Metabolic stability in human liver microsomes at 1 uM up to 60 mins by LC/MS/MS analysis relative to hepatic blood flow; format: ADME, Microsome; details: read-out: Stability
[6] = Metabolic stability in rat liver microsomes at 1 uM up to 60 mins by LC/MS/MS analysis relative to hepatic blood flow; format: ADME, Microsome; details: read-out: Stability
Cytochrome P450 3A4 [7] = biological target: T2, Cytochrome P450 3A4 (Homo sapiens, UniProt P08684); test: Inhibition of CYP3A4 in human liver microsomes using 7-benzyloxy-4-(trifluoromethyl)-coumarin as substrate after 30 mins by LC/MS/MS analysis; format: ADME, Microsome
T2 sequence (P08684 whole entry): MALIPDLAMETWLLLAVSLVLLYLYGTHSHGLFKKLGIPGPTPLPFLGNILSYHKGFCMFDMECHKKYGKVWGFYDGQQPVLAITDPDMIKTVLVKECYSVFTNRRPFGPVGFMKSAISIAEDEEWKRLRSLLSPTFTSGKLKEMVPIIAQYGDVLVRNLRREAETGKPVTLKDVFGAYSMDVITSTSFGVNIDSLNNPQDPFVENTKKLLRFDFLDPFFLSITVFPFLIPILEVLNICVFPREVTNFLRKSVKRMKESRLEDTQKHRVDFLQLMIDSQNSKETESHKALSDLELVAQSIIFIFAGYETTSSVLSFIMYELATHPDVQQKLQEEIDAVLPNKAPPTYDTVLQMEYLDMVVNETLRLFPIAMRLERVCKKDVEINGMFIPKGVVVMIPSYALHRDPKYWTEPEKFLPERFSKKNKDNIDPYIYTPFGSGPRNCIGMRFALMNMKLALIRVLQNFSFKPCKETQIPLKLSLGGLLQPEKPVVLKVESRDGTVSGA

Cytochrome P450 2D6 = Cytochrome P450 2D6 (Homo sapiens, UniProt P10635); test: Inhibition of CYP2D6 in human liver microsomes using 3-[2-(N,N-diethyl-N-methylamino)ethyl]-7- methoxy-4-methylcoumarin as substrate after 45 mins by LC/MS/MS analysis; format: ADME, Microsome
Sequence of Cytochrome P450 2D6 (P10635 whole entry): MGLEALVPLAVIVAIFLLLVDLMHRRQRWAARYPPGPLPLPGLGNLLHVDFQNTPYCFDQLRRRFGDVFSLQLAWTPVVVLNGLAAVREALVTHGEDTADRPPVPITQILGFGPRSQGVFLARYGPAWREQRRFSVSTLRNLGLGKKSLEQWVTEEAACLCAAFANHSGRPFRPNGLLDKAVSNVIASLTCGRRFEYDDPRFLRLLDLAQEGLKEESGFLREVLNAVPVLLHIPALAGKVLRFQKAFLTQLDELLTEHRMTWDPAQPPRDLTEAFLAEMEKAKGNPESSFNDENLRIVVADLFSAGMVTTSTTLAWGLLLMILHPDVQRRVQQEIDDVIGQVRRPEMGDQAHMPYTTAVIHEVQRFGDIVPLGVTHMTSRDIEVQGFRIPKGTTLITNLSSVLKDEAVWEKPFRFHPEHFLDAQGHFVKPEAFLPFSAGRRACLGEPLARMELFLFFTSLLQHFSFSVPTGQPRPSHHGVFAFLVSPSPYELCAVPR

Cytochrome P450 2C9 = Cytochrome P450 2C9 (Homo sapiens, UniProt P11712); test: Inhibition of CYP2C9 in human liver microsomes using 7-methoxy-4-(trifluoromethyl)-coumarin as substrate after 45 mins by LC/MS/MS analysis; format: ADME, Microsome
Sequence of Cytochrome P450 2C9 (P11712 whole entry): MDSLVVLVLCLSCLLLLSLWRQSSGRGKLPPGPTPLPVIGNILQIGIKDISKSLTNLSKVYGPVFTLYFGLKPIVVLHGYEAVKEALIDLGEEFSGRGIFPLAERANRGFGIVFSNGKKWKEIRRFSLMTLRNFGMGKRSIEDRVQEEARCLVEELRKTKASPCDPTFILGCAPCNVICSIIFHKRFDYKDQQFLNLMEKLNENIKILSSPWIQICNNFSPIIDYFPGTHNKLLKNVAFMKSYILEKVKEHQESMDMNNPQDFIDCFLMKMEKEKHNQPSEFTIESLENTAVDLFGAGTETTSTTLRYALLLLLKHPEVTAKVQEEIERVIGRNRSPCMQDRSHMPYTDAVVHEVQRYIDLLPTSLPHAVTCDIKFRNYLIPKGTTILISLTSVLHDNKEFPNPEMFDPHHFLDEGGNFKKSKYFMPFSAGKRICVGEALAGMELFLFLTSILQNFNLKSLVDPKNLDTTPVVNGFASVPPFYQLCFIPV

Cytochrome P450 2C19 = Cytochrome P450 2C19 (Homo sapiens, UniProt P33261); test: Inhibition of CYP2C19 in human liver microsomes using 7-ethoxy-3-cyanocoumarin as substrate after 45 mins by LC/MS/MS analysis; format: ADME, Microsome
Sequence of Cytochrome P450 2C19 (P33261 whole entry): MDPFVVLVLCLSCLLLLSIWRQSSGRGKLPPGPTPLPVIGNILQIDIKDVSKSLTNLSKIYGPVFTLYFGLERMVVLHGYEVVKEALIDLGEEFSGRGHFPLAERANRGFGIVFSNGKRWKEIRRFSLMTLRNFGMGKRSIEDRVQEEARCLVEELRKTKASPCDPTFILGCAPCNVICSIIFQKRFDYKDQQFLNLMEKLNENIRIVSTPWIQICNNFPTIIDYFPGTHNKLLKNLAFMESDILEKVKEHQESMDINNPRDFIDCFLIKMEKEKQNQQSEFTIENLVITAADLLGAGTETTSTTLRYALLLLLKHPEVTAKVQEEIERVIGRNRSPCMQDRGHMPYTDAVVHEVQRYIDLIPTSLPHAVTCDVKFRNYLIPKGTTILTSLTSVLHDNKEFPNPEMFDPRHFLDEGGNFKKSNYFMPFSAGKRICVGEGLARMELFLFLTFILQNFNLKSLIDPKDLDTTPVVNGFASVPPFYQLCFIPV

[8] = Volume of distribution at steady state in jugular and femoral vein precannulated Sprague-Dawley rat at 1 mg/kg, iv by LC/MS/MS analysis; format: ADME, organism-based; parameters: dose 1 mg/kg, route intravenous; details: in vivo, read-out: Vdss
[9] = Mean resident time in jugular and femoral vein precannulated Sprague-Dawley rat at 1 mg/kg, iv by LC/MS/MS analysis; format: ADME, organism-based; parameters: dose 1 mg/kg, route intravenous; details: in vivo
Rattus norvegicus = test: Clearance in jugular and femoral vein precannulated Sprague-Dawley rat at 1 mg/kg, iv by LC/MS/MS analysis relative to hepatic blood flow; format: ADME, organism-based, Liver; parameters: dose 1 mg/kg, route intravenous; details: in vivo
[10] = Oral bioavailability in overnight fasted Beagle dog at 5 mg/kg; format: ADME, organism-based, Canis lupus familiaris; details: in vivo
[11] = Mean resident time in overnight fasted Beagle dog at 1 mg/kg, iv; format: ADME, organism-based, Canis lupus familiaris; parameters: dose 1 mg/kg, route intravenous; details: in vivo
[12] = Volume of distribution at steady state in overnight fasted Beagle dog at 1 mg/kg, iv; format: ADME, organism-based, Canis lupus familiaris; parameters: dose 1 mg/kg, route intravenous; details: in vivo, read-out: Vdss
Canis familiaris = test: Clearance in overnight fasted Beagle dog at 1 mg/kg, iv relative to hepatic blood flow; format: ADME, organism-based, Canis lupus familiaris, Liver; parameters: dose 1 mg/kg, route intravenous; details: in vivo
[13] = biological target: T3, Sodium/hydrogen exchanger 3 (Homo sapiens) (UniProt P48764); test: Inhibition of NHE3 transfected in Chinese hamster PS120 assessed as intracellular pH change up to 16 uM; format: cell-based
T3 sequence (whole entry): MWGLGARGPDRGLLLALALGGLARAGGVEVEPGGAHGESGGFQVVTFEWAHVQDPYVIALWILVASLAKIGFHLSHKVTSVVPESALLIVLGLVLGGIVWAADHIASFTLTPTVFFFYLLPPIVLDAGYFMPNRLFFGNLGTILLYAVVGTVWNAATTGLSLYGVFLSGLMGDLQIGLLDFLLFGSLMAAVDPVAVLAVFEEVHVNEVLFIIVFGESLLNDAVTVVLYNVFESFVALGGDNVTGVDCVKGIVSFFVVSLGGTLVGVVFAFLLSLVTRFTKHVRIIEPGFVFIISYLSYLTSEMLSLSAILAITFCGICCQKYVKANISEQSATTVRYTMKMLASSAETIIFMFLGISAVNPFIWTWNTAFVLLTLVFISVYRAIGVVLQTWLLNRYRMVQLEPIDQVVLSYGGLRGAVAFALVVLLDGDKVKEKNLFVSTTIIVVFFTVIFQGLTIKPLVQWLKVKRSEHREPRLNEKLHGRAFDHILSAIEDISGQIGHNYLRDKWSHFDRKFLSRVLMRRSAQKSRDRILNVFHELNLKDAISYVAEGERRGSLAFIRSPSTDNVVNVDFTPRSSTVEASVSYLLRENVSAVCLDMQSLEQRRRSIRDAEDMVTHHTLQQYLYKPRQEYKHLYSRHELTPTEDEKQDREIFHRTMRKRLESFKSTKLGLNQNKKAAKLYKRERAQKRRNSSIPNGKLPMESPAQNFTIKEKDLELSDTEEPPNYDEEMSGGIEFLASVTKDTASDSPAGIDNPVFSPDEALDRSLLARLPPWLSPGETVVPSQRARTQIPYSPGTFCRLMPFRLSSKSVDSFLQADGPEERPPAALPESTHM

[14] = Oral bioavailability in jugular and femoral vein precannulated Sprague-Dawley rat plasma at 5 mg/kg by LC/MS/MS analysis; format: ADME, organism-based
Heart [15] = test: Inhibition of ischemia reperfusion injury-induced decrease in left ventricular developed pressure in Langendorff isolated perfused Sprague-Dawley rat heart at 10 nM after 30 mins; format: functional; parameters: scale not given: the % may be the effect or the level left
Procedure, shortened: (§1)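 In the isolated perfused rat heart ischemia-reperfusion model, compound was present in the perfusate. Recovery of left ventricular developed pressure was expressed as % of baseline pressure, 30 min postreperfusion, against vehicle control. Left ventricular end diastolic pressure was also monitored.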

Heart [16] = test: Inhibition of ischemia reperfusion injury-induced decrease in left ventricular developed pressure in Langendorff isolated perfused Sprague-Dawley rat heart at 100 nM after 30 mins; format: functional; parameters: scale not given: the % may be the effect or the level left; procedure, shortened: as §1
U-937 = test: Induction of phopspholipidosis in human U937 cells up to 50 uM after 24 hrs by Nile red flow cytometry assay; format: cell-based; details: u-937, 24 h
HeLa = test: Cytotoxicity against human HeLa cells up to 100 uM after 24 hrs; format: cell-based
Escherichia coli [17] = test: Genotoxicity in Escherichia coli WP2 expressing uvrA up to 5000 ug/plate by Ames test in presence of S9 fraction; format: toxicity, organism-based
Escherichia coli [18] = test: Genotoxicity in Escherichia coli WP2 expressing uvrA up to 5000 ug/plate by Ames test in absence of S9 fraction; format: toxicity, organism-based
Salmonella typhimurium [19] = test: Genotoxicity in Salmonella typhimurium TA100 up to 5000 ug/plate by Ames test in the presence of S9 fraction; format: toxicity, organism-based; details: salmonella enterica subsp. enterica serovar typhimurium
Salmonella typhimurium [20] = test: Genotoxicity in Salmonella typhimurium TA100 up to 5000 ug/plate by Ames test in the absence of S9 fraction; format: toxicity, organism-based; details: salmonella enterica subsp. enterica serovar typhimurium
Salmonella typhimurium [21] = test: Genotoxicity in Salmonella typhimurium TA98 up to 5000 ug/plate by Ames test in the absence of S9 fraction; format: toxicity, organism-based; details: salmonella enterica subsp. enterica serovar typhimurium
Salmonella typhimurium [22] = test: Genotoxicity in Salmonella typhimurium TA98 up to 5000 ug/plate by Ames test in the presence of S9 fraction; format: toxicity, organism-based; details: salmonella enterica subsp. enterica serovar typhimurium
Salmonella typhimurium [23] = test: Genotoxicity in Salmonella typhimurium TA1537 up to 5000 ug/plate by Ames test in the presence of S9 fraction; format: toxicity, organism-based; details: salmonella enterica subsp. enterica serovar typhimurium
Salmonella typhimurium [24] = test: Genotoxicity in Salmonella typhimurium TA1537 up to 5000 ug/plate by Ames test in the absence of S9 fraction; format: toxicity, organism-based; details: salmonella enterica subsp. enterica serovar typhimurium
Salmonella typhimurium [25] = test: Genotoxicity in Salmonella typhimurium TA1535 up to 5000 ug/plate by Ames test in the presence of S9 fraction; format: toxicity, organism-based; details: salmonella enterica subsp. enterica serovar typhimurium
Salmonella typhimurium [26] = test: Genotoxicity in Salmonella typhimurium TA1535 up to 5000 ug/plate by Ames test in the absence of S9 fraction; format: toxicity, organism-based; details: salmonella enterica subsp. enterica serovar typhimurium
Cytochrome P450 3A4 [27] = biological target: T2, Cytochrome P450 3A4; test: Activation of CYP3A4 expressed in DPX cells co-transfected with human PXR at 0.1 to 10 uM; format: ADME, cell-based

T1 sequence (P19634 whole entry): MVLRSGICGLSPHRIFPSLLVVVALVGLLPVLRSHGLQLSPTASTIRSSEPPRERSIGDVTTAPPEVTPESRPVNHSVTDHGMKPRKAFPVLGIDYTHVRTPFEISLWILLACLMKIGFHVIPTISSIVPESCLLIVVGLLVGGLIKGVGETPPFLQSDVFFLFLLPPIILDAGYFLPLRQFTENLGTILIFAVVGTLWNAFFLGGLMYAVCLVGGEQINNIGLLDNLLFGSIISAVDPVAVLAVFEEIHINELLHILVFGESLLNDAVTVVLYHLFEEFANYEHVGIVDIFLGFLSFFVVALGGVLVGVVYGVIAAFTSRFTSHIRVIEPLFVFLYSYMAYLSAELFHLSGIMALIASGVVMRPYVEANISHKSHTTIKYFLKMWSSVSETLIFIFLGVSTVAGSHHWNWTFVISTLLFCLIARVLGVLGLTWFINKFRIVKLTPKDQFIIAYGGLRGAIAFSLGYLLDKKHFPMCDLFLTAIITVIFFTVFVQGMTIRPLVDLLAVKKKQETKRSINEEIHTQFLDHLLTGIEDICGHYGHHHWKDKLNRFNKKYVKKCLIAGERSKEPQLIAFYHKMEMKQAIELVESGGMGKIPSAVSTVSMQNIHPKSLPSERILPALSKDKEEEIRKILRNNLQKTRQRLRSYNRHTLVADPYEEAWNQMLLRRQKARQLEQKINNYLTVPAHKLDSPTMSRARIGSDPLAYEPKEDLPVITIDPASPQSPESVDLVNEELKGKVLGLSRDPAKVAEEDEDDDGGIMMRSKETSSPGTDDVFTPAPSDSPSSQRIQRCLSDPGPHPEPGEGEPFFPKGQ

| IC50 [2] | Papp [4] | hepatic extraction ratio at 1 h, 1 µM [5] | hepatic extraction ratio at 1 h, 1 µM [6] | IC50 (Cytochrome P450 3A4 [7]) | IC50 (Cytochrome P450 2D6) | IC50 (Cytochrome P450 2C9) | IC50 (Cytochrome P450 2C19) | Vd [8] | MRT [9] | CL (Rattus norvegicus) | bioavailability [10] | MRT [11] | Vd [12] | CL (Canis familiaris) | inhibition [13] | bioavailability [14] | Structure (SMILES) | IC50 [3] | also measured |
| --- | --- | --- | --- | --- | --- | --- | --- | --- | --- | --- | --- | --- | --- | --- | --- | --- | --- | --- | --- |
| 0.011 µM | ≥ 2 ×10⁻⁶ cm/s | – | – | – | – | – | – | 1 L/kg | 5.3 h | 4.4% | 49% | 14 h | 2 L/kg | 8.1% | inactive | 49% | CCC(=O)N1CCC(c2ccc(C(=O)NC(=N)N)cc2C(F)(F)F)CC1 | – | – |
| 0.006 µM | ≥ 2 ×10⁻⁶ cm/s | < 0.11 | 0.11 | > 30 µM | > 30 µM | > 30 µM | > 30 µM | 0.76 L/kg | 3.2 h | 5.7% | 33% | 6.2 h | 1.4 L/kg | 13% | inactive | 73% | CC(=O)N1CCC(c2ccc(C(=O)NC(=N)N)cc2C(F)(F)F)CC1 [BI 9627] | > 30 µM | Activity (Heart [15]): 36%; Activity (Heart [16]): 100%; Activity (U-937): Non-toxic; Activity (HeLa): Non-toxic; Activity (Escherichia coli [17]): Non-toxic; Activity (Escherichia coli [18]): Non-toxic; Activity (Salmonella typhimurium [19]): Non-toxic; Activity (Salmonella typhimurium [20]): Non-toxic; Activity (Salmonella typhimurium [21]): Non-toxic; Activity (Salmonella typhimurium [22]): Non-toxic; Activity (Salmonella typhimurium [23]): Non-toxic; Activity (Salmonella typhimurium [24]): Non-toxic; Activity (Salmonella typhimurium [25]): Non-toxic; Activity (Salmonella typhimurium [26]): Non-toxic; Activity (Cytochrome P450 3A4 [27]): Not Active |

Continued, compound first:

| Structure (SMILES) | IC50 [2] | Papp [4] | hepatic extraction ratio at 1 h, 1 µM [5] | hepatic extraction ratio at 1 h, 1 µM [6] | IC50 (Cytochrome P450 3A4 [7]) | IC50 (Cytochrome P450 2D6) | IC50 (Cytochrome P450 2C9) | IC50 (Cytochrome P450 2C19) | Vd [8] | MRT [9] | CL (Rattus norvegicus) | bioavailability [10] | MRT [11] | Vd [12] | CL (Canis familiaris) | inhibition [13] | bioavailability [14] | IC50 [3] | also measured |
| --- | --- | --- | --- | --- | --- | --- | --- | --- | --- | --- | --- | --- | --- | --- | --- | --- | --- | --- | --- |
| N=C(N)NC(=O)c1ccc(N2CCCC(NC(=O)c3ccc[nH]3)C2)c(C(F)(F)F)c1 (racemic) | 0.172 µM | – | – | – | – | – | – | – | – | – | – | – | – | – | – | – | – | – | inhibition [1]: Active |
| N#Cc1ccc(C(=O)N2CCC(c3ccc(C(=O)NC(=N)N)cc3C(F)(F)F)CC2)cc1 | – | ≥ 2 ×10⁻⁶ cm/s | < 0.11 | 0.2 | 11 µM | > 30 µM | 13 µM | 15 µM | 6.5 L/kg | 8.5 h | 19% | – | – | – | – | – | – | 4 µM | – |
| Cn1ccnc1C(=O)N1CCC(c2ccc(C(=O)NC(=N)N)cc2C(F)(F)F)CC1 | 0.014 µM | ≥ 2 ×10⁻⁶ cm/s | 0.47 | 0.12 | 26 µM | > 30 µM | 18 µM | 16 µM | 1.4 L/kg | 1 h | 31% | – | – | – | – | – | – | > 30 µM | – |
